Results: ChEMBL document CHEMBL1127544, “A new series of photoactivatable and iodinatable linear vasopressin antagonists” (J Med Chem, 1994)

How the values were obtained:
Vasopressin V1a receptor [1] = molecular target: T1, Vasopressin V1a receptor (Rattus norvegicus, UniProt P30560); assay: Inhibition constant for V1a receptor of rat liver membrane
Outline: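 Competition binding on rat liver membranes (male rat), 5 or 10 μg/assay, 45 min at 30 °C in the dark. Unlabeled peptide 10^-11 to 10^-7 or 10^-6 M against 60 pM [125I]Phaa-D-Tyr(Me)-Phe-Gln-Asn-Arg-Pro-Arg-Tyr-NH2. Nonspecific binding with 1 μM vasopressin. Separation by GF/C filtration. Ki = IC50 × Kd/(Kd + [tracer]), tracer Kd 0.06 nM. Triplicates.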

Vasopressin V1a receptor [2] = molecular target: T1, Vasopressin V1a receptor; assay: Tested for inhibition constant determined from vasopressin induced inositol phosphates accumulation performed on WRK1 cell line of V1a receptor subtype; assay type: cell-based
Outline: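 WRK1 cells prelabeled 3 days with myo-[3H]inositol (2 μCi/mL), then serum-starved 30 min. Preincubated 15 min at 37 °C in PBS with 10 mM LiCl, 1 mg/mL BSA and analogue, then 3 nM AVP or vehicle for 6 min. Stopped with perchloric acid. Total inositol phosphates separated on Dowex. Ki act derived from the antagonism curves. At least three experiments in duplicate.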

Vasopressin V1a receptor [3] = molecular target: T1, Vasopressin V1a receptor; assay: Tested for dissociation constant at V1a receptor of rat liver membrane
Outline: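 Saturation binding of the 125I-labeled azido analogues on rat liver membranes (5 μg), rising labeled-ligand concentrations, run as the competition protocol (45 min, 30 °C, Tris-HCl pH 7.4, MgCl2, BSA, filtration). Nonspecific binding with 250-fold excess of the matching unlabeled analogue. Kd from Scatchard plot. Triplicate values, three independent experiments.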

Vasopressin V2 receptor = Vasopressin V2 receptor (Rattus norvegicus, UniProt Q00788); assay: Tested for inhibition constant at V2 receptor of rat kidney membrane
Outline: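 Rat renal medullary membranes (male rat, freshly prepared), 28.5 μg/assay, 45 min at 30 °C in 50 mM Tris-HCl pH 7.4, 5 mM MgCl2, 1 mg/mL BSA. Competition against 10^-9 M [3H]AVP. Nonspecific binding with 1 μM vasopressin. Filtration over GF/C. Triplicate determinations.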

Oxytocin receptor = molecular target: T2, Oxytocin receptor (Rattus norvegicus, UniProt P70536); assay: Tested for inhibition constant at OT receptor of rat mammary glands
T2 sequence (P70536 whole entry): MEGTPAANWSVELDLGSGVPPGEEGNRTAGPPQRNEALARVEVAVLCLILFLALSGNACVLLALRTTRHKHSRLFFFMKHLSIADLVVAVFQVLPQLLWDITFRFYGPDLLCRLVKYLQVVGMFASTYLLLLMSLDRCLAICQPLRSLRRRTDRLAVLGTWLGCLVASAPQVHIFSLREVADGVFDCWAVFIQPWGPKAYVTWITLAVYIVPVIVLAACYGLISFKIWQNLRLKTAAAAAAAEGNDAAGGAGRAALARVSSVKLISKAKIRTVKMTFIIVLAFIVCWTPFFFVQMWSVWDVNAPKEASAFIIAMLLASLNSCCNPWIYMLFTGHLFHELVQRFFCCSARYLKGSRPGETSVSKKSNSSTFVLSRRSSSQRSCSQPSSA
Outline: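 Rat mammary gland membranes (female rat), 2 or 5 μg/assay, 45 min at 30 °C in 50 mM Tris-HCl pH 7.4, 5 mM MgCl2, 1 mg/mL BSA. Competition against 60 pM [125I]d(CH2)5[Tyr(Me)2,Thr4,Orn8,Tyr-NH2 9]VT. Nonspecific binding with 1 μM oxytocin. Filtration over GF/C. Triplicate determinations.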

T1 sequence (P30560 whole entry): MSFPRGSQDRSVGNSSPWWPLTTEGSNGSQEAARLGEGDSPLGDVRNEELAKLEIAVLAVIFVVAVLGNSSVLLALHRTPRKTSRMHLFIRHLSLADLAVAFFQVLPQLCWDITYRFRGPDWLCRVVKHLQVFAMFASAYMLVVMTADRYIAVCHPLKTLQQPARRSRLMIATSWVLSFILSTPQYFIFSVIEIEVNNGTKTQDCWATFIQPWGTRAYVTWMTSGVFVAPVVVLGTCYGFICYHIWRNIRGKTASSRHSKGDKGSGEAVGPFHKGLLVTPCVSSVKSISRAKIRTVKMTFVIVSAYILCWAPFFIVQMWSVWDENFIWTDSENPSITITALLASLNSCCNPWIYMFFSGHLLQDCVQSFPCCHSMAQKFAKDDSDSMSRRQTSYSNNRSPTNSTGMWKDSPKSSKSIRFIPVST
Vasopressin V2 receptor, sequence (Q00788 whole entry): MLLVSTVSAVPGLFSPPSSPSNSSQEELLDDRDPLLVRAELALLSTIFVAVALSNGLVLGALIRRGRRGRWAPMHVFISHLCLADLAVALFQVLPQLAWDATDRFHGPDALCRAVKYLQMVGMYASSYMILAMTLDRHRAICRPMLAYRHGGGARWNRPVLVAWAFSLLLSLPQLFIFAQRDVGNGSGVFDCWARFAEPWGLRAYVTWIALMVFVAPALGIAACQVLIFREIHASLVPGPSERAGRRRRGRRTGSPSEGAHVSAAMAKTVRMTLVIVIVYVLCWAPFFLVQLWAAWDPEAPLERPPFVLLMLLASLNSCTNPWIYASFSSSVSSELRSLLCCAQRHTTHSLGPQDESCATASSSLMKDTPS

Molecule `COc1ccc(C[C@@H](NC(=O)c2ccc(N=[N+]=[N-])cc2)C(=O)N[C@@H](Cc2ccccc2)C(=O)N[C@@H](CCC(N)=O)C(=O)N[C@@H](CC(N)=O)C(=O)N[C@@H](CCCNC(=N)N)C(=O)N2CCC[C@H]2C(=O)N[C@@H](CCCNC(=N)N)C(=O)N[C@@H](Cc2ccc(O)cc2)C(N)=O)cc1` has a Ki (Vasopressin V1a receptor [1]) of 20 nM.
With `COc1ccc(C[C@@H](NC(=O)c2cccc(N=[N+]=[N-])c2)C(=O)N[C@@H](Cc2ccccc2)C(=O)N[C@@H](CCC(N)=O)C(=O)N[C@@H](CC(N)=O)C(=O)N[C@@H](CCCN=C(N)N)C(=O)N2CCC[C@H]2C(=O)N[C@@H](CCCN=C(N)N)C(=O)N[C@@H](Cc2ccc(O)cc2)C(N)=O)cc1` the Ki (Vasopressin V1a receptor [1]) was 17.8 nM.
Molecule `COc1ccc(C[C@@H](NC(=O)Cc2ccc(N=[N+]=[N-])cc2)C(=O)N[C@@H](Cc2ccccc2)C(=O)N[C@@H](CCC(N)=O)C(=O)N[C@@H](CC(N)=O)C(=O)N[C@@H](CCCNC(=N)N)C(=O)N2CCC[C@H]2C(=O)N[C@@H](CCCNC(=N)N)C(=O)N[C@@H](Cc2ccc(O)cc2)C(N)=O)cc1` (stereo in doubt; 13) has a Ki (Vasopressin V1a receptor [1]) of 0.12 nM.
With `COc1ccc(C[C@@H](NC(=O)Cc2cccc(N=[N+]=[N-])c2)C(=O)N[C@@H](Cc2ccccc2)C(=O)N[C@@H](CCC(N)=O)C(=O)N[C@@H](CC(N)=O)C(=O)N[C@@H](CCCNC(=N)N)C(=O)N2CCC[C@H]2C(=O)N[C@@H](CCCNC(=N)N)C(=O)N[C@@H](Cc2ccc(O)cc2)C(N)=O)cc1` (stereo in doubt; 14) the Ki (Vasopressin V1a receptor [1]) was 0.31 nM.
`COc1ccc(C[C@@H](NC(=O)CCc2ccc(N=[N+]=[N-])cc2)C(=O)N[C@@H](Cc2ccccc2)C(=O)N[C@@H](CCC(N)=O)C(=O)N[C@@H](CC(N)=O)C(=O)N[C@@H](CCCN=C(N)N)C(=O)N2CCC[C@H]2C(=O)N[C@@H](CCCN=C(N)N)C(=O)N[C@@H](Cc2ccc(O)cc2)C(N)=O)cc1` (stereo in doubt; 15) was tested, and the Ki (Vasopressin V1a receptor [1]) was 0.2 nM.
`COc1ccc(C[C@@H](NC(=O)CCc2cccc(N=[N+]=[N-])c2)C(=O)N[C@@H](Cc2ccccc2)C(=O)N[C@@H](CCC(N)=O)C(=O)N[C@@H](CC(N)=O)C(=O)N[C@@H](CCCNC(=N)N)C(=O)N2CCC[C@H]2C(=O)N[C@@H](CCCNC(=N)N)C(=O)N[C@@H](Cc2ccc(O)cc2)C(N)=O)cc1` (stereo in doubt; 16) was tested, and the Ki (Vasopressin V1a receptor [1]) was 0.16 nM.
For `COc1ccc(C[C@@H](NC(=O)CCCc2ccc(N=[N+]=[N-])cc2)C(=O)N[C@@H](Cc2ccccc2)C(=O)N[C@@H](CCC(N)=O)C(=O)N[C@@H](CC(N)=O)C(=O)N[C@@H](CCCN=C(N)N)C(=O)N2CCC[C@H]2C(=O)N[C@@H](CCCN=C(N)N)C(=O)N[C@@H](Cc2ccc(O)cc2)C(N)=O)cc1` (stereo in doubt; 17), the Ki (Vasopressin V1a receptor [1]) was 0.04 nM.
Molecule `COc1ccc(C[C@@H](NC(=O)Cc2ccc(N=[N+]=[N-])cc2)C(=O)N[C@@H](Cc2ccccc2)C(=O)N[C@@H](CCC(N)=O)C(=O)N[C@@H](CC(N)=O)C(=O)N[C@@H](CCCNC(=N)N)C(=O)N2CCC[C@H]2C(=O)N[C@@H](CCCNC(=N)N)C(=O)N[C@@H](Cc2ccc(O)cc2)C(N)=O)cc1` (stereo in doubt; 18) has a Ki (Vasopressin V1a receptor [1]) of 0.59 nM, a Ki (Vasopressin V1a receptor [2]) of 0.2 nM and a Kd (Vasopressin V1a receptor [3]) of 0.15 nM. The Ki (Vasopressin V2 receptor) was 8 nM and the Ki (Oxytocin receptor) was 4.8 nM.
`COc1ccc(C[C@@H](NC(=O)Cc2cccc(N=[N+]=[N-])c2)C(=O)N[C@@H](Cc2ccccc2)C(=O)N[C@@H](CCC(N)=O)C(=O)N[C@@H](CC(N)=O)C(=O)N[C@@H](CCCNC(=N)N)C(=O)N2CCC[C@H]2C(=O)N[C@@H](CCCNC(=N)N)C(=O)N[C@@H](Cc2ccc(O)cc2)C(N)=O)cc1` (stereo in doubt; 19) showed a Ki (Vasopressin V1a receptor [1]) of 1.1 nM, a Ki (Vasopressin V1a receptor [2]) of 0.24 nM and a Ki (Vasopressin V2 receptor) of 10 nM. The Ki (Oxytocin receptor) was 0.65 nM.
In the case of `COc1ccc(C[C@@H](NC(=O)CCc2ccc(N=[N+]=[N-])cc2)C(=O)N[C@@H](Cc2ccccc2)C(=O)N[C@@H](CCC(N)=O)C(=O)N[C@@H](CC(N)=O)C(=O)N[C@@H](CCCN=C(N)N)C(=O)N2CCC[C@H]2C(=O)N[C@@H](CCCN=C(N)N)C(=O)N[C@@H](Cc2ccc(O)cc2)C(N)=O)cc1` (stereo in doubt; 20), the Ki (Vasopressin V1a receptor [1]) is reported as 0.47 nM, the Ki (Vasopressin V1a receptor [2]) is reported as 0.11 nM and the Kd (Vasopressin V1a receptor [3]) is reported as 0.19 nM. For the same molecule, the Ki (Vasopressin V2 receptor) was 1.6 nM and the Ki (Oxytocin receptor) was 37.7 nM.
`COc1ccc(C[C@@H](NC(=O)CCc2cccc(N=[N+]=[N-])c2)C(=O)N[C@@H](Cc2ccccc2)C(=O)N[C@@H](CCC(N)=O)C(=O)N[C@@H](CC(N)=O)C(=O)N[C@@H](CCCNC(=N)N)C(=O)N2CCC[C@H]2C(=O)N[C@@H](CCCNC(=N)N)C(=O)N[C@@H](Cc2ccc(O)cc2)C(N)=O)cc1` (stereo in doubt; 21) showed a Ki (Vasopressin V1a receptor [1]) of 0.27 nM, a Ki (Vasopressin V1a receptor [2]) of 0.13 nM and a Kd (Vasopressin V1a receptor [3]) of 0.054 nM. It also gave a Ki (Vasopressin V2 receptor) of 16 nM and a Ki (Oxytocin receptor) of 1.4 nM.
For `COc1ccc(C[C@@H](NC(=O)CCCc2ccc(N=[N+]=[N-])cc2)C(=O)N[C@@H](Cc2ccccc2)C(=O)N[C@@H](CCC(N)=O)C(=O)N[C@@H](CC(N)=O)C(=O)N[C@@H](CCCN=C(N)N)C(=O)N2CCC[C@H]2C(=O)N[C@@H](CCCN=C(N)N)C(=O)N[C@@H](Cc2ccc(O)cc2)C(N)=O)cc1` (stereo in doubt; 22), the Ki (Oxytocin receptor) was 18 nM.
